Results on 1 compound are retold here after ChEMBL document CHEMBL2177043, “HIV-1 X4 activities of polycationic "viologen" based dendrimers by interaction with the chemokine receptor CXCR4: study of structure-activity relationship” (J Med Chem, 2012).

Activity calls are given as the source filed them. The rule behind the calls is not given here.

A word on the IC50: it is the concentration at which inhibition is half-maximal. By CC50 is commonly meant the concentration that lowers cell viability or growth by half. Low readings indicate greater toxicity to the cells, high ones lower toxicity to the cells.

In data set [1] the target is T1, C-X-C chemokine receptor type 4 (Homo sapiens, UniProt P61073). The experiment in a line: Agonist activity against CXCR4 expressed in U87.CD.CXCR4 cells assessed as stimulation of calcium signaling incubated for 10 mins by FLIPR. The format is functional, cell-based. Summed up: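 U87.CD4 cells stably carrying CXCR4 or CCR5, trypsinized and seeded at 2 × 10⁴ cells/well on 0.2% gelatin the day before. Loaded with Fluo-3 AM (4 μM, 45 min, 37 °C), washed, then exposed to test agents alone at varied concentrations in assay buffer for 10 min at 37 °C. Cytosolic Ca²⁺ rise monitored over time by FLIPR to detect any agonist-triggered signal.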

The target of data set [2] is T1, C-X-C chemokine receptor type 4. Nature of the data set: Antagonist activity against CXCR4 expressed in U87.CD.CXCR4 cells assessed as inhibition of CXCL12-induced calcium signaling incubated for 10 mins by FLIPR. The class given is functional, cell-based. Put shortly: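 U87.CD4.CXCR4 cells seeded at 2 × 10⁴/well on 0.2% gelatin the day before, loaded with 4 μM Fluo-3 AM for 45 min at 37 °C, washed, then preincubated with compounds at varied concentrations in assay buffer for 10 min at 37 °C. Challenged with 25 ng/mL CXCL12; Ca²⁺ flux followed over time by FLIPR.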

The subject of data set [3] is Human immunodeficiency virus 1. Nature of the data set: Antiviral activity against X4 HIV1 NL4.3 infected in human MT4 cells assessed as inhibition of viral replication pre-incubated for 30 mins […]. The class given is functional, organism-based. The note with it: Human immunodeficiency virus 1, NL4.3, MT4.
Data set [4] can be described thus: Cytotoxicity against human PBMC cells by MTT assay. The class given is cell-based. (In general: Tetrazolium assays rely on reduction of a dye to a coloured formazan, in cell work by metabolically active cells.)
The target in data set [5] is T1, C-X-C chemokine receptor type 4. The experiment in a line: Inhibition of anti-CXCR4 mAbs clone 12G5 binding to CXCR4 in human SUPT1 cells incubated for 30 mins by FACS. A general note: A flow cytometer gives signals particle by particle.
Data set [6] has the same target. The experiment in a line: Inhibition of CXCL-12'AF647 binding to CXCR4 in human SUPT1 cells incubated for 15 mins by FACS. The class given is cell-based. Summed up: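 SupT1 cells (high CXCR4) washed, then incubated 15 min at room temperature with compounds at varied concentrations in HBSS containing 20 mM HEPES and 0.2% BSA, pH 7.4. CXCL12-AF647 added at 25 ng/mL final for 30 min at room temperature. Cells washed, fixed in 1% paraformaldehyde, and read by flow cytometry on FL4.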

Data set [7] has as its target T2, C-C chemokine receptor type 5 (Homo sapiens, UniProt P51681). Nature of the data set: Agonist activity against CCR5 expressed in U87.CD4.CCR5 cells assessed as stimulation of calcium signaling incubated for 10 mins by FLIPR.
Data set [8] addresses T1, C-X-C chemokine receptor type 4. Nature of the data set: Inhibition of anti-CXCR4 mAbs clone 173 binding to CXCR4 in human SUPT1 cells incubated for 30 mins by FACS.
Data set [9] deals with T2, C-C chemokine receptor type 5. Nature of the data set: Antagonist activity against CCR5 expressed in U87.CD4.CCR5 cells assessed as inhibition of CCL3L1-induced calcium signaling incubated for 10 mins by FLIPR.
For data set [10], the system named is Human immunodeficiency virus 1. Nature of the data set: Antiviral activity against X4 HIV1 NL4.3 infected in human PBMC assessed as inhibition of viral replication pre-incubated for 30 mins measured 5 days post infection by MTT assay. The format is functional, organism-based. The conditions noted are these: Human immunodeficiency virus 1, NL4.3. Summed up:
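Human PBMC infected with HIV-1 NL4.3. IC₅₀ is the concentration inhibiting viral replication by 50%, averaged over two independent experiments. Cytotoxicity (CC₅₀, 50% loss of PBMC viability) evaluated in the same assay.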

The target of data set [11] is T1, C-X-C chemokine receptor type 4. The experiment in a line: Inhibition of anti-CXCR4 mAbs clone 1D9 binding to CXCR4 in human SUPT1 cells incubated for 30 mins by FACS.
The nature of data set [12]: Cytotoxicity against human MT4 cells by MTT assay. The format is cell-based.
Data set [13] concerns the target T2, C-C chemokine receptor type 5. The experiment in a line: Antagonist activity against CCR5 expressed in U87.CD4.CCR5 cells assessed as inhibition of CCL3L1-induced calcium signaling incubated for 10 mins by FLIPR. The format is functional, cell-based. Summed up:
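U87.CD4.CCR5 cells seeded at 2 × 10⁴/well on 0.2% gelatin the day before, loaded with 4 μM Fluo-3 AM for 45 min at 37 °C, washed, then preincubated with compounds at varied concentrations in assay buffer for 10 min at 37 °C. Stimulated with 10 ng/mL LD78β (CCL3L1); Ca²⁺ flux recorded by FLIPR.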

T1 sequence (P61073 whole entry): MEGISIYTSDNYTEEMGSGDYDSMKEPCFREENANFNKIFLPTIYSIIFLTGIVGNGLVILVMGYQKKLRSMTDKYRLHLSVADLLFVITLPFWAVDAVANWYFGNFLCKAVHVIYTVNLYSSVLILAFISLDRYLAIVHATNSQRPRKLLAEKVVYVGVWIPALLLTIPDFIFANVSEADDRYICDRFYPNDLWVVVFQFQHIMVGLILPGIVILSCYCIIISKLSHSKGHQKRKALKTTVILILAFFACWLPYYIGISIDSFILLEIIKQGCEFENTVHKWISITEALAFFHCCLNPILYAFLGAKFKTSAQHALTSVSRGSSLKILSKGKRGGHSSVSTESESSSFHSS
T2 sequence (P51681 whole entry, looked up): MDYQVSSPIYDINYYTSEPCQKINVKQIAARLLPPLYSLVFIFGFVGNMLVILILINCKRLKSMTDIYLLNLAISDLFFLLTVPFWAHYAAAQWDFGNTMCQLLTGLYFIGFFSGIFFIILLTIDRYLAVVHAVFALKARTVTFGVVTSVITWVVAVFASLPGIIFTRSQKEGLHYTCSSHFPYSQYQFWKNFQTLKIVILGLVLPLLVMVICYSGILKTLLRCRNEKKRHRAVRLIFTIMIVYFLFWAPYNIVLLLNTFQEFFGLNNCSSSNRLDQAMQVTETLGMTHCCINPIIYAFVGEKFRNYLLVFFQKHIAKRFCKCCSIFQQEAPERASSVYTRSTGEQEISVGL

`Cc1cn(CCC[n+]2ccc(-c3cc[n+](Cc4cc(C[n+]5ccc(-c6cc[n+](CCCn7cc(C)c(=O)[nH]c7=O)cc6)cc5)cc(C[n+]5ccc(-c6cc[n+](Cc7cc(C[n+]8ccc(-c9cc[n+](Cc%10cc(C[n+]%11ccc(-c%12cc[n+](CCCn%13cc(C)c(=O)[nH]c%13=O)cc%12)cc%11)cc(C[n+]%11ccc(-c%12cc[n+](CCCn%13cc(C)c(=O)[nH]c%13=O)cc%12)cc%11)c%10)cc9)cc8)cc(C[n+]8ccc(-c9cc[n+](Cc%10cc(C[n+]%11ccc(-c%12cc[n+](Cc%13cc(C[n+]%14ccc(-c%15cc[n+](Cc%16cc(C[n+]%17ccc(-c%18cc[n+](CCCn%19cc(C)c(=O)[nH]c%19=O)cc%18)cc%17)cc(C[n+]%17ccc(-c%18cc[n+](CCCn%19cc(C)c(=O)[nH]c%19=O)cc%18)cc%17)c%16)cc%15)cc%14)cc(C[n+]%14ccc(-c%15cc[n+](Cc%16cc(C[n+]%17ccc(-c%18cc[n+](CCCn%19cc(C)c(=O)[nH]c%19=O)cc%18)cc%17)cc(C[n+]%17ccc(-c%18cc[n+](CCCn%19cc(C)c(=O)[nH]c%19=O)cc%18)cc%17)c%16)cc%15)cc%14)c%13)cc%12)cc%11)cc(C[n+]%11ccc(-c%12cc[n+](Cc%13cc(C[n+]%14ccc(-c%15cc[n+](Cc%16cc(C[n+]%17ccc(-c%18cc[n+](CCCn%19cc(C)c(=O)[nH]c%19=O)cc%18)cc%17)cc(C[n+]%17ccc(-c%18cc[n+](CCCn%19cc(C)c(=O)[nH]c%19=O)cc%18)cc%17)c%16)cc%15)cc%14)cc(C[n+]%14ccc(-c%15cc[n+](Cc%16cc(C[n+]%17ccc(-c%18cc[n+](CCCn%19cc(C)c(=O)[nH]c%19=O)cc%18)cc%17)cc(C[n+]%17ccc(-c%18cc[n+](CCCn%19cc(C)c(=O)[nH]c%19=O)cc%18)cc%17)c%16)cc%15)cc%14)c%13)cc%12)cc%11)c%10)cc9)cc8)c7)cc6)cc5)c4)cc3)cc2)c(=O)[nH]c1=O.F[P-](F)(F)(F)(F)F.F[P-](F)(F)(F)(F)F.F[P-](F)(F)(F)(F)F.F[P-](F)(F)(F)(F)F.F[P-](F)(F)(F)(F)F.F[P-](F)(F)(F)(F)F.F[P-](F)(F)(F)(F)F.F[P-](F)(F)(F)(F)F.F[P-](F)(F)(F)(F)F.F[P-](F)(F)(F)(F)F.F[P-](F)(F)(F)(F)F.F[P-](F)(F)(F)(F)F.F[P-](F)(F)(F)(F)F.F[P-](F)(F)(F)(F)F.F[P-](F)(F)(F)(F)F.F[P-](F)(F)(F)(F)F.F[P-](F)(F)(F)(F)F.F[P-](F)(F)(F)(F)F.F[P-](F)(F)(F)(F)F.F[P-](F)(F)(F)(F)F.F[P-](F)(F)(F)(F)F.F[P-](F)(F)(F)(F)F.F[P-](F)(F)(F)(F)F.F[P-](F)(F)(F)(F)F.F[P-](F)(F)(F)(F)F.F[P-](F)(F)(F)(F)F.F[P-](F)(F)(F)(F)F.F[P-](F)(F)(F)(F)F.F[P-](F)(F)(F)(F)F.F[P-](F)(F)(F)(F)F.F[P-](F)(F)(F)(F)F.F[P-](F)(F)(F)(F)F.F[P-](F)(F)(F)(F)F.F[P-](F)(F)(F)(F)F.F[P-](F)(F)(F)(F)F.F[P-](F)(F)(F)(F)F.F[P-](F)(F)(F)(F)F.F[P-](F)(F)(F)(F)F.F[P-](F)(F)(F)(F)F.F[P-](F)(F)(F)(F)F.F[P-](F)(F)(F)(F)F.F[P-](F)(F)(F)(F)F`: the result in data set [1] and in data set [7] was inactive. Besides, the IC50 in [2] was 38.3 nM; in data set [3], 1.5 µg/mL; in data set [5], 178 nM; in data set [6] it was 124 nM; in data set [8] it was 191 nM; in data set [10] it was 2.32 µg/mL. For the same compound, the IC50 in [11] was 233 nM; in data set [13] it was 1750 nM. For the same compound, the inhibition entry in [2], in data set [5], in data set [8], in data set [9] and in [11] was “Dose-dependent effect” in each case. In addition, the values for the CC50 in [4] and in data set [12] were 20 µg/mL and 9 µg/mL, respectively.
